FAK inh: FAK kinase inhibitors, primary screen, biochemical; inhibition, %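 (tested at 7 µM)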; 97,000 tested, 0.84% active; Focal adhesion kinase 1 (Homo sapiens), Q05397; AID 727, 2007; biochemical FAK kinase activity assay; in the data active means inhibition above about 19%;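 further: 0% = DMSO and 100% = reference compound high control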
ERb coact inh: inhibitors of ERβ-SRC1 coactivator interaction, primary screen, biochemical, TR-FRET, ERβ LBD, SRC-1 peptide; Estrogen receptor beta (Homo sapiens), Q92731; TR-FRET ER-beta LBD / SRC1-Cy5 peptide binding; receptor agonist-loaded with 1 µM estradiol; inhibition, % at 25.6 µM; 86,000 tested, 1.3% active;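 active means compounds whose percent inhibition of the receptor-coactivator binding signal exceeds about 50% in the single-dose screen, limit read from the data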;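 further: 0% = receptor plus peptide wells without compound and 100% = peptide-only wells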
Target sequence (Q92731 whole entry, looked up, the tested form may be a part): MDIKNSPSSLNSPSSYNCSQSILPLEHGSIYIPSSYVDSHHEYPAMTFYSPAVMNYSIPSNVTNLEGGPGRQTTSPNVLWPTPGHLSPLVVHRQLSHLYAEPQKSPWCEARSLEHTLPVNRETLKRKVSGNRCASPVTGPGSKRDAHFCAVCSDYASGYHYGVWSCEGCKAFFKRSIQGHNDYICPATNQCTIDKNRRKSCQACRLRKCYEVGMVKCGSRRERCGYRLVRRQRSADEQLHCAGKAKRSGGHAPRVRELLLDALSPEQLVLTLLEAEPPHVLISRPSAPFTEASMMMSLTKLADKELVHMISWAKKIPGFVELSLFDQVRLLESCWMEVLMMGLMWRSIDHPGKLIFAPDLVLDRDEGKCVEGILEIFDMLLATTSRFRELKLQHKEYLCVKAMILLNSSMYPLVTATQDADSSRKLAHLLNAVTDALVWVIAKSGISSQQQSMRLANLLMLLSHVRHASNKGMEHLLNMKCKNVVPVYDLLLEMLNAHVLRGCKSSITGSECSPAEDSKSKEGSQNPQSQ
Rev-RRE block: HIV-1 Rev-RRE binding inhibitors, primary screen, biochemical, FRET, protein-RNA interaction; Rev peptide-RRE RNA binding; inhibition, % at 8 µM; 97,000 tested, 0.79% active; AID 704, 2007;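 active means inhibition above the screen-wide mean plus 3 SD, cut at about 35% in these data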;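 further: 0% = median DMSO wells and 100% = median Neomycin B control wells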
Target sequence (P05866 whole entry, looked up): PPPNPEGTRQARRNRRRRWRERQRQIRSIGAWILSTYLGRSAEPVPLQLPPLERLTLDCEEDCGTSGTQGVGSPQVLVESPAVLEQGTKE
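Test system – labelled RRE RNA duplex and labelled Rev peptide · Signal – fluorescein-to-Cy5 FRET, 480 nm excitation · Evaluation – % inhibition of FRET ratio versus controls · Benchmarks – DMSO low control, neomycin B high control · Incubation – 5 min RNA-compound premix plus 15 min binding step, 25 °C · Medium – HEPES pH 7.5 salt buffer with EDTA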
ERa coact pot: enhancers of ERα–SRC-1 coactivator binding, primary screen, biochemical, TR-FRET, ERα LBD, low estradiol; Estrogen receptor (Homo sapiens), P03372; TR-FRET ERalpha-LBD/SRC-Cy5 coactivator binding, 2 h; 100 = basal binding, no effect; coactivator binding (% of control), % at 25.6 µM; 86,000 tested, 1.3% active; AID 639, 2007; in the data active means activity above about 200%;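 further: binding measured in presence of low estradiol as agonist stimulus; 0% = peptide alone without receptor and 100% = receptor with peptide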
Smad3 inh: Smad3/FoxH1 peptide binding inhibitors, primary screen, biochemical, TR-FRET; 88,000 tested, 0.29% active; TR-FRET Smad3/Dy647-FoxH1 peptide binding, europium anti-His; Mothers against decapentaplegic homolog 3 (Homo sapiens), P84022; inhibition, % at 25 µM;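 active means compounds that reduce the energy-transfer binding signal between the protein and its labelled peptide by more than half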;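 further: 0% = Smad3 plus labelled peptide maximal FRET and 100% = peptide-only background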
ERa coact inh: ERα–SRC-1 coactivator interaction inhibitors, primary screen, biochemical, TR-FRET, ERα LBD, estradiol-bound. 86,000 tested, 1.7% active. Estrogen receptor (Homo sapiens), P03372. AID 629, 2007. TR-FRET ER-alpha LBD / SRC-1 peptide. inhibition, % at 25.6 µM; in the data active means inhibition above about 50%;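 further: 0% = receptor plus peptide control and 100% = peptide only without receptor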
Active calls of the source: *; . = no result shown; [ ] = another dose, or the depositor's remark. Shown are actives, neighbours in structure and some others; about 4% of the full set was active somewhere.

SMILES	FAK inh	ERb coact inh	Rev-RRE block	ERa coact pot	Smad3 inh	ERa coact inh
CCOc1cccc(NC(=O)C2CCCN(S(=O)(=O)c3ccc(-n4cnnn4)cc3)C2)c1 (stereo not given)	-3	-1	-1	237*[fluorescence artefact?]	3	-8
COc1cccc(NC(=O)c2cccnc2)c1	0	-4	8	109	-5	-6
CCOC(=O)N1CCN(C(=O)C(NS(=O)(=O)c2cccc3nsnc23)c2ccccc2)CC1 (stereo not given)	-1	20	1	92	15	0
Cn1c(SCC(=O)Nc2ccccc2)nnc1-c1ccc(NC(=O)CCc2ccccc2)cc1	-1	76*[fluorescence artefact?]	2	99	-8	-1
CS(=O)(=O)N(CCc1ccccc1)CC(=O)Nc1ccc2c(c1)OCO2	1	46	-1	47	6	62*[fluorescence artefact?]
c1ccc([P+](CC[P+](c2ccccc2)(c2ccccc2)c2ccccc2)(c2ccccc2)c2ccccc2)cc1	.	.	.	.	6	.
NNC(=O)Cc1cccnc1	.	.	.	.	7	.
Cc1nnc(NC(=O)c2sc3nc(-c4cccs4)cc(C(F)(F)F)c3c2N)s1	16	.	99*[fluorescence artefact?]	.	.	.
COc1ccc2[nH]c(=O)c(CN(C3CCCCC3)C(c3nnnn3Cc3ccco3)C(C)C)cc2c1 (stereo not given)	12	28	43*	201*	8	46
CCCCn1c(/N=C/c2ccc3c(c2)OCO3)nc2ccccc21	1	3	4	76	-17	6
CCOCCCNS(=O)(=O)c1ccc(NC(=O)N2c3ccccc3Sc3ccccc32)cc1	2	.	4	.	.	.
COc1ccc(-c2nnn(CC(=O)N(Cc3ccccc3Cl)C(C(=O)NCC3CCCO3)c3ccco3)n2)cc1OC (stereo not given)	-5	.	1	.	.	.
COc1ccccc1NC(=O)CCC(=O)Nc1nnc(C(F)(F)F)s1	-4	3	0	108	-14	-1
O=C1C=C(Nc2nc(C(=O)O)cc(=O)[nH]2)c2ccccc2C1=O	.	.	.	.	7	.
CCOc1ccccc1C(=O)Nc1ccc2nc(N3CCN(c4ncccn4)CC3)cc(C)c2c1	11	35	-2	303*[fluorescence artefact?]	-17	73*
CCOC(=O)Cc1csc(NC(=O)CSc2nnc(Cc3csc(N)n3)n2C)n1	0	-9	6	104	8	-6
CCOC(=O)c1ccc(NC(=O)COc2ccc(-n3cnnn3)cc2)cc1	10	82*[fluorescence artefact?]	-8	14	5	91*[fluorescence artefact?]
CCN(CC)C(=O)c1sc2nc(-c3cccs3)cc(-c3cccs3)c2c1N	.	-1	.	106	-3	-1
Cc1cc(NC(=O)c2cc(-c3cccc(Cl)c3)on2)no1	3	16	4	191	11	28
O=C(Cn1cnc2sc(-c3ccccc3)cc2c1=O)NCCc1ccccc1	-1	37	16	213*[fluorescence artefact?]	21	43
O=C(c1ccco1)N1CCN(c2ccc(Cl)cc2)CC1	-2	-4	0	121	2	6
O=C(O)c1cc(-c2ccco2)nc2ccc(Br)cc12	.	61*	.	25	4	64*
CCNC(=O)CC1C(=O)N(c2ccccc2)C(=O)N1CCc1ccc(OC)cc1 (stereo not given)	-4	-12	-1	162	-13	-16
CC(CCN)(CCN)[N+](=O)[O-]	.	.	.	.	-13	.
COc1ccc(-c2nnc(SC(C)C(=O)Nc3nccs3)n2Cc2ccccc2)cc1OC (stereo not given)	2	5	5	93	-9	8
SMILES	FAK inh	ERb coact inh	Rev-RRE block	ERa coact pot	Smad3 inh	ERa coact inh
C=CCn1cnc2c(c1=O)c1nc3ccccc3nc1n2/N=C/c1cccc(OC)c1OC	.	-1	.	66	5	85*[fluorescence artefact?]
Cc1ccc(-n2c(N)c(-c3nc4ccccc4n3C)sc2=S)cc1	9	-4	6	81	5	-5
N=C(N)SCCN1CCCCC1	.	.	.	.	19	.
Cc1ccc(-n2nnnc2SCC(=O)Nc2ccc3c(c2)COC3=O)cc1C	1	48	-3	150	-35	73*
CSc1nnnc2ccccc12	.	.	.	.	4	.
CCn1c(=NC(=O)CN2C(=O)CCC2=O)sc2c(OC)ccc(OC)c21	1	.	8	.	.	.
c1cn2cc(CN3CCOCC3)nc2s1	0	12	10	103	-1	8
O=C1[C@@H]2[C@H](C(=O)N1CN1CCOCC1)[C@H]1[C@@H]3C=C[C@@H]([C@@H]4C(=O)N(CN5CCOCC5)C(=O)[C@@H]34)[C@@H]21	.	.	.	.	0	.
O=C(Nc1c(-c2ccccc2)nc2sccn12)c1ccccc1	.	71*[fluorescence artefact?]	.	71	51*	72*[fluorescence artefact?]
Cn1c(=O)[nH]c(=O)c2c1nc(CN1CCN(c3ccc(F)cc3)CC1)n2CCc1ccccc1	1	-6	-1	399*[fluorescence artefact?]	15	-21
COc1ccc(N2CCN(Cc3cc(=O)oc4cc(-c5ccccc5)c(O)cc34)CC2)cc1	0	43	3	70	3	64*[fluorescence artefact?]
CN(C)c1ccc2nc3c(C(=O)O)cc(=O)c(O)c-3oc2c1	.	.	.	.	19	.
COC(=O)c1cc2ccccn2c2c(C(=O)OC)c(C(=O)OC)cc1-2	0	.	-5	.	.	.
Nc1ccc(N=Nc2c(S(=O)(=O)O)cc3ccccc3c2S(=O)(=O)O)cc1	.	.	.	.	9	.
CCOC(=O)c1cnc2ccc(OCC)cc2c1N1CCN(c2ccccc2)CC1	-2	-3	-2	75	5	4
COCCCn1c2nc3ccccc3nc2c2c(=O)n(Cc3ccccc3Cl)cnc21	.	12	.	257*	9	9
COc1ccc2cc1Oc1ccc(cc1)C[C@H]1c3c(cc(OC)c4c3Oc3cc5c(cc3O4)CCN[C@H]5C2)CCN1C	.	.	.	.	-2	.
C=CCn1cnc2c(c1=O)c1nc3ccccc3nc1n2/N=C/c1cc(OC)c(OC)c(OC)c1	.	10	.	91	5	16
Cc1ccc(C)c(/C(=N/N=C(N)N)C2CC2)c1	.	.	.	.	-3	.
COc1cccc(-c2cc(C(=O)NCc3ccc(Cl)cc3)no2)c1	0	20	7	95	-2	70*[fluorescence artefact?]
COc1cccc(-c2nnc3sc(-c4cccs4)nn23)c1	.	8	.	251*	-89	17

Screening data as filed in PubChem.
